Measured values published in ChEMBL document CHEMBL3792377, “Synthesis and characterization of a series of chiral alkoxymethyl morpholine analogs as dopamine receptor 4 (D4R) antagonists” (Bioorg Med Chem Lett, 2016).
pIC50, pKi: −log10 of the molar value.

System: not listed separately
Test: Ratio of drug level in brain to plasma in rat at 0.25 mg/kg, iv administered through cassette dosing at 0.25 hrs
Type: ADME, organism-based
Settings: not given

| Kp | Structure (SMILES) |
| --- | --- |
| 3.29 | Clc1ccc2c(CN3CCO[C@H](COc4ccccc4)C3)c[nH]c2c1 |
| 5.03 | Clc1ccc(CN2CCO[C@H](CSc3ccccc3)C2)cc1 |
| 5.73 | Cc1ccc(CN2CCO[C@H](CSc3ccccc3)C2)cc1C |

Biological target: T1, D(3) dopamine receptor (Homo sapiens, UniProt P35462)
T1 sequence (P35462 whole entry): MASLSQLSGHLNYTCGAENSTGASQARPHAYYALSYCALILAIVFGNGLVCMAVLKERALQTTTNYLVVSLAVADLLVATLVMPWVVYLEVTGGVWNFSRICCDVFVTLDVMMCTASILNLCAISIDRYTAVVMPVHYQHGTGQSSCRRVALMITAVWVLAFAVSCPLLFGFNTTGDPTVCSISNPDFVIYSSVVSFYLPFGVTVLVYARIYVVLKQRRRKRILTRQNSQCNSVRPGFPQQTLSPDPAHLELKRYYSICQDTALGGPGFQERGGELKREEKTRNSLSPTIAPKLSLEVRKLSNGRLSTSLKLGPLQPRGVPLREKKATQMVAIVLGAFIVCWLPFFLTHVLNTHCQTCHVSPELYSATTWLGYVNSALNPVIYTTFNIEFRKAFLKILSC
Test: Displacement of [3H]-Spiperone from human recombinant dopamine D3 receptor expressed in CHO cells at 10 uM relative to control
Type: cell-based
Settings: not given
In short: (§1)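 Off-target dopamine receptor radioligand binding (D1, D2L, D2S, D3, D5), run as a contract assay. Test compound at a single concentration of 10 µM, reported as % inhibition of specific binding, measured in duplicate.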

| inhibition [%] | Structure (SMILES) |
| --- | --- |
| 70 | Clc1ccc2c(CN3CCO[C@H](COc4ccccc4)C3)c[nH]c2c1 |

Biological target: T2, D(1B) dopamine receptor (Homo sapiens, UniProt P21918)
T2 sequence (P21918 whole entry): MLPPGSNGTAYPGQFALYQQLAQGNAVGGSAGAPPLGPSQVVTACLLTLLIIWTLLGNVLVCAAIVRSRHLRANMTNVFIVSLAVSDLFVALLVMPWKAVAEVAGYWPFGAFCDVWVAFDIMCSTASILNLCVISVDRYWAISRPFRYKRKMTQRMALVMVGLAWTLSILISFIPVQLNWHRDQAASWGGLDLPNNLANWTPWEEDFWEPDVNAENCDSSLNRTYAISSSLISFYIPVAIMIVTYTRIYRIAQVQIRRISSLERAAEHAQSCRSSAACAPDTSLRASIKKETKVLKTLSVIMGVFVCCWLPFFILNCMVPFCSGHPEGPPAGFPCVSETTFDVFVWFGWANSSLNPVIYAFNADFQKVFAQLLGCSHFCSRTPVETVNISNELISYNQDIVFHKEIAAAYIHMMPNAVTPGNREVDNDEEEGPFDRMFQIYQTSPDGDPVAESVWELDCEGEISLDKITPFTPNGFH
Test: Displacement of [3H]-SCH-23390 from human recombinant dopamine D5 receptor expressed in CHO cells
Type: cell-based
Settings: not given

| pKi | Structure (SMILES) |
| --- | --- |
| < 5.00 | Clc1ccc(CN2CCO[C@H](CSc3ccccc3)C2)cc1 |
| < 5.00 | Cc1ccc(CN2CCO[C@H](CSc3ccccc3)C2)cc1C |

System: not listed separately
Test: Fraction unbound in human plasma by equilibrium dialysis method
Type: ADME, cell-free
Settings: not given

| Fu | Structure (SMILES) |
| --- | --- |
| 0.006 | Clc1ccc2c(CN3CCO[C@H](COc4ccccc4)C3)c[nH]c2c1 |
| 0.008 | Clc1ccc(CN2CCO[C@H](CSc3ccccc3)C2)cc1 |
| 0.001 | Cc1ccc(CN2CCO[C@H](CSc3ccccc3)C2)cc1C |

Biological target: T3, D(1A) dopamine receptor (Homo sapiens, UniProt P21728)
T3 sequence (P21728 whole entry): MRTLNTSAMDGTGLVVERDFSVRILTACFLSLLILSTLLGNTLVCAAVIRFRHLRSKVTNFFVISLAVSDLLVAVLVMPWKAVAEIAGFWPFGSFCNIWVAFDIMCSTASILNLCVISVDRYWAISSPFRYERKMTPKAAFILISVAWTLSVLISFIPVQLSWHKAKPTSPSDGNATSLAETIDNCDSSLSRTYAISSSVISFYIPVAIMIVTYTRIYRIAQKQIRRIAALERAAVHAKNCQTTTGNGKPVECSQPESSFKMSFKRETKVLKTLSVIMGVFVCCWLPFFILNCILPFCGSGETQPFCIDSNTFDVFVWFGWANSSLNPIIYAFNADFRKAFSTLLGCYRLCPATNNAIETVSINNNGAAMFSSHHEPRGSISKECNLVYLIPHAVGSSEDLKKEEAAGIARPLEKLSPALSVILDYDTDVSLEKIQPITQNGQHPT
Test: Displacement of [3H]-SCH-23390 from human recombinant dopamine D1 receptor expressed in CHO cells at 10 uM relative to control
Type: cell-based
Settings: not given
In short: as §1

| inhibition [%] | Structure (SMILES) |
| --- | --- |
| < 50 | Clc1ccc2c(CN3CCO[C@H](COc4ccccc4)C3)c[nH]c2c1 |

Species on record: Homo sapiens
Test: Selectivity ratio of Ki for human recombinant dopamine D1 receptor to Ki for human recombinant dopamine D4 receptor
Settings: not given

| Ratio Ki | Structure (SMILES) |
| --- | --- |
| > 1000 | Clc1ccc(CN2CCO[C@H](CSc3ccccc3)C2)cc1 |
| > 1000 | Cc1ccc(CN2CCO[C@H](CSc3ccccc3)C2)cc1C |

Biological target: T4, D(4) dopamine receptor (Homo sapiens, UniProt P21917)
T4 sequence (P21917 whole entry): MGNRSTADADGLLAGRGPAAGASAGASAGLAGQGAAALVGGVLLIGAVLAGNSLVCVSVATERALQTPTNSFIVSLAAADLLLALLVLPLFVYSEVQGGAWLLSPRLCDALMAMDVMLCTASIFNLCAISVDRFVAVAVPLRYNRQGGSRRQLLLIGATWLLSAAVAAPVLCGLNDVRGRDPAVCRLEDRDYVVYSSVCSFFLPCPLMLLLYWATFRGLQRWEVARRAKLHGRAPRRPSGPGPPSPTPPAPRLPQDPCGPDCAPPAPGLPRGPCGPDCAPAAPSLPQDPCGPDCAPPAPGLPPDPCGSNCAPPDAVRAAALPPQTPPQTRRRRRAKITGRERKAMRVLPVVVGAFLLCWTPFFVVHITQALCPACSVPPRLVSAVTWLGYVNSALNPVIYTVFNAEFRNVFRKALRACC
Test: Displacement of [3H]-Spiperone from human recombinant dopamine D4 receptor expressed in CHOK1 cells
Type: cell-based, CHO-K1
Settings: not given
In short: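 Radioligand binding at human D4 receptor using [3H]-spiperone, run as a contract assay in duplicate. IC50 and Ki were derived from concentration–response data. Single-point values are % inhibition of specific binding at 10 µM test compound.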

| pIC50 | pKi | Structure (SMILES) |
| --- | --- | --- |
| 8.10 | 8.66 | Clc1ccc2c(CN3CCO[C@H](COc4ccccc4)C3)c[nH]c2c1 |
| 7.47 | 8.03 | Clc1ccc(CN2CCO[C@H](CSc3ccccc3)C2)cc1 |
| 7.57 | 8.13 | Cc1ccc(CN2CCO[C@H](CSc3ccccc3)C2)cc1C |

Biological target: T5, D(2) dopamine receptor (Homo sapiens, UniProt P14416)
T5 sequence (P14416 whole entry): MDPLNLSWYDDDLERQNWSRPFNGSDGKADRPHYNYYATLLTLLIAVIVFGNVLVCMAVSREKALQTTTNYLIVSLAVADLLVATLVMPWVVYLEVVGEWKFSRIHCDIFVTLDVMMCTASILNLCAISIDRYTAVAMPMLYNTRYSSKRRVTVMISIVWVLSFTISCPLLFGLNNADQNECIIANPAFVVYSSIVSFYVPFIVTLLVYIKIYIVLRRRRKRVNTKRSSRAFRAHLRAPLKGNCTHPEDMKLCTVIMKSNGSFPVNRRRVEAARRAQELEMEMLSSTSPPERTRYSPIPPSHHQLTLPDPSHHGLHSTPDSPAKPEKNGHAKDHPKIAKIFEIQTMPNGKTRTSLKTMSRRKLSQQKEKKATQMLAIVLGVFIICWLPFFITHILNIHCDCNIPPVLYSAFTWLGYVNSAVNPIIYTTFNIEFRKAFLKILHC
Test: Displacement of [3H]-Spiperone from human recombinant dopamine D2L receptor expressed in CHO cells at 10 uM relative to control
Type: cell-based
Settings: not given
In short: as §1

| inhibition [%] | Structure (SMILES) |
| --- | --- |
| 94 | Clc1ccc2c(CN3CCO[C@H](COc4ccccc4)C3)c[nH]c2c1 |

Species on record: Homo sapiens
Test: Selectivity ratio of Ki for human recombinant dopamine D2S receptor to Ki for human recombinant dopamine D4 receptor
Settings: not given

| Ratio Ki | Structure (SMILES) |
| --- | --- |
| > 1000 | Clc1ccc(CN2CCO[C@H](CSc3ccccc3)C2)cc1 |
| > 1000 | Cc1ccc(CN2CCO[C@H](CSc3ccccc3)C2)cc1C |

Biological target: Dopamine receptors; D3 & D4 (Homo sapiens) (UniProt P35462+P21917)
Sequence (P35462 whole entry, looked up, one chain of several): as the sequence (P35462 whole entry) above
Test: Selectivity ratio of Ki for human recombinant dopamine D3 receptor to Ki for human recombinant dopamine D4 receptor
Settings: not given

| Ratio Ki | Structure (SMILES) |
| --- | --- |
| > 1000 | Clc1ccc(CN2CCO[C@H](CSc3ccccc3)C2)cc1 |
| > 1000 | Cc1ccc(CN2CCO[C@H](CSc3ccccc3)C2)cc1C |

Biological target: T2, D(1B) dopamine receptor
Test: Displacement of [3H]-SCH-23390 from human recombinant dopamine D5 receptor expressed in CHO cells at 10 uM relative to control
Type: cell-based
Settings: not given
In short: as §1

| inhibition [%] | Structure (SMILES) |
| --- | --- |
| < 50 | Clc1ccc2c(CN3CCO[C@H](COc4ccccc4)C3)c[nH]c2c1 |

Species on record: Homo sapiens
Test: Selectivity ratio of Ki for human recombinant dopamine D2L receptor to Ki for human recombinant dopamine D4 receptor
Settings: not given

| Ratio Ki | Structure (SMILES) |
| --- | --- |
| > 1000 | Clc1ccc(CN2CCO[C@H](CSc3ccccc3)C2)cc1 |
| > 1000 | Cc1ccc(CN2CCO[C@H](CSc3ccccc3)C2)cc1C |

Biological target: T5, D(2) dopamine receptor
Test: Displacement of [3H]-Spiperone from human recombinant dopamine D2S receptor expressed in CHO cells
Type: cell-based
Settings: not given

| pKi | Structure (SMILES) |
| --- | --- |
| < 5.00 | Clc1ccc(CN2CCO[C@H](CSc3ccccc3)C2)cc1 |
| < 5.00 | Cc1ccc(CN2CCO[C@H](CSc3ccccc3)C2)cc1C |

System: Liver microsome
Test: Drug level in human liver microsomes treated with (S)-2-((6-chloropyridin-2-yloxy)methyl)-4-((6-fluoro-1H-indol-3-yl)methyl)morpholine in presence of NADPH
Type: ADME
Settings: not given
In short: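 Human liver microsomes incubated with compound plus NADPH, alongside a matched no-NADPH incubation; samples profiled for remaining parent and for metabolites formed.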

| Structure (SMILES) | Drug metabolism |
| --- | --- |
| Clc1cccc(OC[C@@H]2CNCCO2)n1 | metabolite_detected |

Biological target: T1, D(3) dopamine receptor
Test: Displacement of [3H]-Spiperone from human recombinant dopamine D3 receptor expressed in CHO cells
Type: cell-based
Settings: not given

| pKi | Structure (SMILES) |
| --- | --- |
| < 5.00 | Clc1ccc(CN2CCO[C@H](CSc3ccccc3)C2)cc1 |
| < 5.00 | Cc1ccc(CN2CCO[C@H](CSc3ccccc3)C2)cc1C |

System: not listed separately
Test: Plasma concentration in rat at 0.25 mg/kg, iv administered through cassette dosing at 0.25 hrs
Type: ADME, organism-based
Settings: not given

| concentration at 0.25 h [ng/mL] | Structure (SMILES) |
| --- | --- |
| 74.8 | Clc1ccc2c(CN3CCO[C@H](COc4ccccc4)C3)c[nH]c2c1 |
| 26.1 | Clc1ccc(CN2CCO[C@H](CSc3ccccc3)C2)cc1 |
| 23.1 | Cc1ccc(CN2CCO[C@H](CSc3ccccc3)C2)cc1C |

Biological target: T5, D(2) dopamine receptor
Test: Displacement of [3H]-Spiperone from human recombinant dopamine D2L receptor expressed in CHO cells
Type: cell-based
Settings: not given

| pKi | Structure (SMILES) |
| --- | --- |
| < 5.00 | Clc1ccc(CN2CCO[C@H](CSc3ccccc3)C2)cc1 |
| < 5.00 | Cc1ccc(CN2CCO[C@H](CSc3ccccc3)C2)cc1C |

System: not listed separately
Test: Drug uptake in rat brain at 0.25 mg/kg, iv administered through cassette dosing at 0.25 hrs
Type: ADME, organism-based
Settings: read-out: Drug uptake

| concentration at 0.25 h [ng/g] | Structure (SMILES) |
| --- | --- |
| 246 | Clc1ccc2c(CN3CCO[C@H](COc4ccccc4)C3)c[nH]c2c1 |
| 131 | Clc1ccc(CN2CCO[C@H](CSc3ccccc3)C2)cc1 |
| 132 | Cc1ccc(CN2CCO[C@H](CSc3ccccc3)C2)cc1C |

Biological target: T3, D(1A) dopamine receptor
Test: Displacement of [3H]-SCH-23390 from human recombinant dopamine D1 receptor expressed in CHO cells
Type: cell-based
Settings: not given

| pKi | Structure (SMILES) |
| --- | --- |
| < 5.00 | Clc1ccc(CN2CCO[C@H](CSc3ccccc3)C2)cc1 |
| < 5.00 | Cc1ccc(CN2CCO[C@H](CSc3ccccc3)C2)cc1C |

System: Plasma
Test: Fraction unbound in rat plasma by equilibrium dialysis method
Type: ADME, cell-free
Settings: not given

| Fu | Structure (SMILES) |
| --- | --- |
| 0.01 | Clc1ccc2c(CN3CCO[C@H](COc4ccccc4)C3)c[nH]c2c1 |
| 0.005 | Clc1ccc(CN2CCO[C@H](CSc3ccccc3)C2)cc1 |
| 0.004 | Cc1ccc(CN2CCO[C@H](CSc3ccccc3)C2)cc1C |

Biological target: T5, D(2) dopamine receptor
Test: Displacement of [3H]-Spiperone from human recombinant dopamine D2S receptor expressed in CHO cells at 10 uM relative to control
Type: cell-based
Settings: not given
In short: as §1

| inhibition [%] | Structure (SMILES) |
| --- | --- |
| 93 | Clc1ccc2c(CN3CCO[C@H](COc4ccccc4)C3)c[nH]c2c1 |
| < 50 | Clc1ccc(CN2CCO[C@H](CSc3ccccc3)C2)cc1 |
| < 50 | Cc1ccc(CN2CCO[C@H](CSc3ccccc3)C2)cc1C |

Species on record: Homo sapiens
Test: Selectivity ratio of Ki for human recombinant dopamine D5 receptor to Ki for human recombinant dopamine D4 receptor
Settings: not given

| Ratio Ki | Structure (SMILES) |
| --- | --- |
| > 1000 | Clc1ccc(CN2CCO[C@H](CSc3ccccc3)C2)cc1 |
| > 1000 | Cc1ccc(CN2CCO[C@H](CSc3ccccc3)C2)cc1C |
